Assay results reported in ChEMBL document CHEMBL3860039, “Structure-Activity Relationship and Signaling of New Chimeric CXCR4 Agonists” (J Med Chem, 2016).

Key:
Type in all cases: cell-based
[1] = target: T1, C-X-C chemokine receptor type 4 (Homo sapiens, UniProt P61073); experiment: Agonist activity at HA-tagged human CXCR4 receptor expressed in HEK293 cells co-transfected with Galphai1-91-RlucII, Gbeta1, and GFP10-G-gamma1 incubated for 7 mins by Galpha1 protein activation-based BRET assay
Method in brief: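 HEK293 cells (3 × 10^6 per 100 mm dish) co-transfected via polyethylenimine with HA-hCXCR4 plus Gαi1-91-RlucII, Gβ1, GFP10-Gγ1; replated at 24 h, 100 000 cells/well. At 48 h, washed in HBSS/0.1% BSA, exposed to ligand 10−12 to 10−5 M for 7 min, then coelenterazine-400A 5 μM final; BRET2 515/400 nm ratio. EC50 (Gαi dissociation) and Emax from three experiments in triplicate.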

[2] = target: T1, C-X-C chemokine receptor type 4; experiment: Displacement of [125I]-CXCL12 from HA-tagged human recombinant CXCR4 expressed in HEK293 cells incubated for 1 hr by gamma-radiation counting analysis
[3] = target: T1, C-X-C chemokine receptor type 4; experiment: Agonist activity at CXCR4 in human REH cells assessed as induction of chemotaxis incubated for 3 hrs by transwell migration assay
Method in brief: (§1)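 REH acute lymphoblastic B-cell leukaemia cells washed in RPMI; 100 000 cells in RPMI + 0.2% BSA seeded on top of 5 μm pore polycarbonate transwell, peptide dilutions in same medium in bottom chamber; 3 h, 37 °C, 5% CO2. Migrated cells in lower chamber counted by automated counter, expressed as % of seeded cells; peak = concentration giving maximal migration. Three experiments in triplicate.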

[4] = target: T1, C-X-C chemokine receptor type 4; experiment: Agonist activity at CXCR4 in human REH cells assessed as optimal concentration causing maximum induction of chemotaxis incubated for 3 hrs by transwell migration assay; method in brief: as §1

T1 sequence (P61073 whole entry): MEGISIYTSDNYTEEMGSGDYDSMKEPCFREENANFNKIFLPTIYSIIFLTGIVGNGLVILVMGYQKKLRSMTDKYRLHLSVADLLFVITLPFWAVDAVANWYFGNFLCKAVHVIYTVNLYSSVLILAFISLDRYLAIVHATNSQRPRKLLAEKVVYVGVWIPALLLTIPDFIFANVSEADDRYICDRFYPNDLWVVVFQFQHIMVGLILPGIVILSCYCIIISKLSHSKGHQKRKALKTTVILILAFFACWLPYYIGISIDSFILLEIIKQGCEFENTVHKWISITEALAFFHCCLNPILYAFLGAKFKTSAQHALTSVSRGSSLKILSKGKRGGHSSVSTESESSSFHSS

EC50 [1] | Emax [1] | IC50 [2] | %max [3] | Activity [4] | SMILES
50 nM | 70% | 31 nM | 70% | 10 nM | CC(C)C[C@H](NC(=O)[C@H](CO)NC(=O)[C@H](C/C=C/c1ccccc1)NC(=O)[C@@H]1CCCN1C(=O)[C@@H](N)CCCCN)C(=O)N[C@@H](CO)C(=O)N[C@@H](Cc1ccc(O)cc1)C(=O)N[C@@H](CCCNC(=N)N)C(=O)N[C@@H](CO)C(=O)N[C@@H](C)C(=O)NCCCC[C@H](NC(=O)[C@@H]1CSSC[C@H](NC(=O)[C@H](Cc2ccc3ccccc3c2)NC(=O)[C@H](CCCNC(=N)N)NC(=O)[C@@H](N)CCCNC(=N)N)C(=O)N[C@@H](Cc2ccc(O)cc2)C(=O)N[C@@H](CCCNC(=N)N)C(=O)N[C@@H](CCCCN)C(=O)N[C@H](CCCCN)C(=O)N2CCC[C@H]2C(=O)N[C@@H](Cc2ccc(O)cc2)C(=O)N[C@@H](CCCNC(=N)N)C(=O)N[C@@H](CCCNC(=N)N)C(=O)N1)C(=O)O
52 nM | 75% | 59 nM | 72% | 10 nM | CC(C)C[C@H](NC(=O)[C@H](CO)NC(=O)[C@H](Cc1ccc(C(=O)c2ccccc2)cc1)NC(=O)[C@@H]1CCCN1C(=O)[C@@H](N)CCCCN)C(=O)N[C@@H](CO)C(=O)N[C@@H](Cc1ccc(O)cc1)C(=O)N[C@@H](CCCNC(=N)N)C(=O)N[C@@H](CO)C(=O)N[C@@H](C)C(=O)NCCCC[C@H](NC(=O)[C@@H]1CSSC[C@H](NC(=O)[C@H](Cc2ccc3ccccc3c2)NC(=O)[C@H](CCCNC(=N)N)NC(=O)[C@@H](N)CCCNC(=N)N)C(=O)N[C@@H](Cc2ccc(O)cc2)C(=O)N[C@@H](CCCNC(=N)N)C(=O)N[C@@H](CCCCN)C(=O)N[C@H](CCCCN)C(=O)N2CCC[C@H]2C(=O)N[C@@H](Cc2ccc(O)cc2)C(=O)N[C@@H](CCCNC(=N)N)C(=O)N[C@@H](CCCNC(=N)N)C(=O)N1)C(=O)O
83 nM | 33% | 94 nM | 27% | 10 nM | CC(C)C[C@H](NC(=O)[C@H](CO)NC(=O)[C@@H](NC(=O)[C@@H]1CCCN1C(=O)[C@@H](N)CCCCN)C(C)C)C(=O)N[C@@H](CO)C(=O)N[C@@H](Cc1ccc(N)cc1)C(=O)N[C@@H](CCCNC(=N)N)C(=O)N[C@@H](CO)C(=O)N[C@@H](C)C(=O)NCCCC[C@H](NC(=O)[C@@H]1CSSC[C@H](NC(=O)[C@H](Cc2ccc3ccccc3c2)NC(=O)[C@H](CCCNC(=N)N)NC(=O)[C@@H](N)CCCNC(=N)N)C(=O)N[C@@H](Cc2ccc(O)cc2)C(=O)N[C@@H](CCCNC(=N)N)C(=O)N[C@@H](CCCCN)C(=O)N[C@H](CCCCN)C(=O)N2CCC[C@H]2C(=O)N[C@@H](Cc2ccc(O)cc2)C(=O)N[C@@H](CCCNC(=N)N)C(=O)N[C@@H](CCCNC(=N)N)C(=O)N1)C(=O)O
207 nM | 75% | 112 nM | 40% | 100 nM | CC(C)C[C@H](NC(=O)[C@H](CO)NC(=O)[C@H](Cc1ccc(C(=O)c2ccccc2)cc1)NC(=O)[C@@H]1CCCN1C(=O)[C@@H](N)CCCCN)C(=O)N[C@@H](CO)C(=O)N[C@@H](Cc1ccc(O)cc1)C(=O)NCCOCCOCCOCCC(=O)NCCCC[C@H](NC(=O)[C@@H]1CSSC[C@H](NC(=O)[C@H](Cc2ccc3ccccc3c2)NC(=O)[C@H](CCCNC(=N)N)NC(=O)[C@@H](N)CCCNC(=N)N)C(=O)N[C@@H](Cc2ccc(O)cc2)C(=O)N[C@@H](CCCNC(=N)N)C(=O)N[C@@H](CCCCN)C(=O)N[C@H](CCCCN)C(=O)N2CCC[C@H]2C(=O)N[C@@H](Cc2ccc(O)cc2)C(=O)N[C@@H](CCCNC(=N)N)C(=O)N[C@@H](CCCNC(=N)N)C(=O)N1)C(=O)O
61 nM | 24% | 437 nM | – | – | CC(C)C[C@H](NC(=O)[C@H](CO)NC(=O)[C@@H](NC(=O)[C@@H]1CCCN1C(=O)[C@@H](N)CCCCN)C(C)C)C(=O)N[C@@H](CO)C(=O)N[C@@H](Cc1ccc(O)cc1)C(=O)NCCOCCOCCOCCC(=O)NCCCC[C@H](NC(=O)[C@@H]1CSSC[C@H](NC(=O)[C@H](Cc2ccc3ccccc3c2)NC(=O)[C@H](CCCNC(=N)N)NC(=O)[C@@H](N)CCCNC(=N)N)C(=O)N[C@@H](Cc2ccc(O)cc2)C(=O)N[C@@H](CCCNC(=N)N)C(=O)N[C@@H](CCCCN)C(=O)N[C@H](CCCCN)C(=O)N2CCC[C@H]2C(=O)N[C@@H](Cc2ccc(O)cc2)C(=O)N[C@@H](CCCNC(=N)N)C(=O)N[C@@H](CCCNC(=N)N)C(=O)N1)C(=O)O
62 nM | 73% | 109 nM | 48% | 10 nM | CC(C)C[C@H](NC(=O)[C@H](CO)NC(=O)[C@@H](NC(=O)[C@@H]1CCCN1C(=O)[C@@H](N)CCCCN)C(C)C)C(=O)N[C@@H](CO)C(=O)N[C@@H](Cc1ccc([N+](=O)[O-])cc1)C(=O)N[C@@H](CCCNC(=N)N)C(=O)N[C@@H](CO)C(=O)N[C@@H](C)C(=O)NCCCC[C@H](NC(=O)[C@@H]1CSSC[C@H](NC(=O)[C@H](Cc2ccc3ccccc3c2)NC(=O)[C@H](CCCNC(=N)N)NC(=O)[C@@H](N)CCCNC(=N)N)C(=O)N[C@@H](Cc2ccc(O)cc2)C(=O)N[C@@H](CCCNC(=N)N)C(=O)N[C@@H](CCCCN)C(=O)N[C@H](CCCCN)C(=O)N2CCC[C@H]2C(=O)N[C@@H](Cc2ccc(O)cc2)C(=O)N[C@@H](CCCNC(=N)N)C(=O)N[C@@H](CCCNC(=N)N)C(=O)N1)C(=O)O
74 nM | 47% | 90 nM | 45% | 100 nM | CC(C)C[C@H](NC(=O)[C@H](CO)NC(=O)[C@H](Cc1cc2cccc3ccc4cccc1c4c32)NC(=O)[C@@H]1CCCN1C(=O)[C@@H](N)CCCCN)C(=O)N[C@@H](CO)C(=O)N[C@@H](Cc1ccc(O)cc1)C(=O)N[C@@H](CCCNC(=N)N)C(=O)N[C@@H](CO)C(=O)N[C@@H](C)C(=O)NCCCC[C@H](NC(=O)[C@@H]1CSSC[C@H](NC(=O)[C@H](Cc2ccc3ccccc3c2)NC(=O)[C@H](CCCNC(=N)N)NC(=O)[C@@H](N)CCCNC(=N)N)C(=O)N[C@@H](Cc2ccc(O)cc2)C(=O)N[C@@H](CCCNC(=N)N)C(=O)N[C@@H](CCCCN)C(=O)N[C@H](CCCCN)C(=O)N2CCC[C@H]2C(=O)N[C@@H](Cc2ccc(O)cc2)C(=O)N[C@@H](CCCNC(=N)N)C(=O)N[C@@H](CCCNC(=N)N)C(=O)N1)C(=O)O
138 nM | 79% | 102 nM | 76% | 100 nM | CC(C)C[C@H](NC(=O)[C@H](CO)NC(=O)[C@@H](NC(=O)[C@@H]1CCCN1C(=O)[C@@H](N)CCCCN)C(C)C)C(=O)N[C@@H](CO)C(=O)N[C@@H](Cc1ccc(OCc2ccccc2)cc1)C(=O)N[C@@H](CCCNC(=N)N)C(=O)N[C@@H](CO)C(=O)N[C@@H](C)C(=O)NCCCC[C@H](NC(=O)[C@@H]1CSSC[C@H](NC(=O)[C@H](Cc2ccc3ccccc3c2)NC(=O)[C@H](CCCNC(=N)N)NC(=O)[C@@H](N)CCCNC(=N)N)C(=O)N[C@@H](Cc2ccc(O)cc2)C(=O)N[C@@H](CCCNC(=N)N)C(=O)N[C@@H](CCCCN)C(=O)N[C@H](CCCCN)C(=O)N2CCC[C@H]2C(=O)N[C@@H](Cc2ccc(O)cc2)C(=O)N[C@@H](CCCNC(=N)N)C(=O)N[C@@H](CCCNC(=N)N)C(=O)N1)C(=O)O
– | – | 548 nM | – | – | CC(C)C[C@H](NC(=O)[C@H](CO)NC(=O)[C@@H](NC(=O)[C@@H]1CCCN1)C(C)C)C(=O)N[C@@H](CO)C(=O)N[C@@H](Cc1ccc(O)cc1)C(=O)N[C@@H](CCCNC(=N)N)C(=O)N[C@@H](CO)C(=O)N[C@@H](C)C(=O)NCCCC[C@H](NC(=O)[C@@H]1CSSC[C@H](NC(=O)[C@H](Cc2ccc3ccccc3c2)NC(=O)[C@H](CCCNC(=N)N)NC(=O)[C@@H](N)CCCNC(=N)N)C(=O)N[C@@H](Cc2ccc(O)cc2)C(=O)N[C@@H](CCCNC(=N)N)C(=O)N[C@@H](CCCCN)C(=O)N[C@H](CCCCN)C(=O)N2CCC[C@H]2C(=O)N[C@@H](Cc2ccc(O)cc2)C(=O)N[C@@H](CCCNC(=N)N)C(=O)N[C@@H](CCCNC(=N)N)C(=O)N1)C(=O)O
– | – | 353 nM | – | – | CC(C)C[C@H](NC(=O)[C@H](CO)NC(=O)[C@@H](NC(=O)[C@H](C)NC(=O)[C@@H](N)CCCCN)C(C)C)C(=O)N[C@@H](CO)C(=O)N[C@@H](Cc1ccc(O)cc1)C(=O)N[C@@H](CCCNC(=N)N)C(=O)N[C@@H](CO)C(=O)N[C@@H](C)C(=O)NCCCC[C@H](NC(=O)[C@@H]1CSSC[C@H](NC(=O)[C@H](Cc2ccc3ccccc3c2)NC(=O)[C@H](CCCNC(=N)N)NC(=O)[C@@H](N)CCCNC(=N)N)C(=O)N[C@@H](Cc2ccc(O)cc2)C(=O)N[C@@H](CCCNC(=N)N)C(=O)N[C@@H](CCCCN)C(=O)N[C@H](CCCCN)C(=O)N2CCC[C@H]2C(=O)N[C@@H](Cc2ccc(O)cc2)C(=O)N[C@@H](CCCNC(=N)N)C(=O)N[C@@H](CCCNC(=N)N)C(=O)N1)C(=O)O
– | – | 678 nM | – | – | CC(C)C[C@H](NC(=O)[C@H](CO)NC(=O)[C@H](Cc1ccccc1)N(C)C(=O)[C@@H]1CCCN1C(=O)[C@@H](N)CCCCN)C(=O)N[C@@H](CO)C(=O)N[C@@H](Cc1ccc(O)cc1)C(=O)N[C@@H](CCCNC(=N)N)C(=O)N[C@@H](CO)C(=O)N[C@@H](C)C(=O)NCCCC[C@H](NC(=O)[C@@H]1CSSC[C@H](NC(=O)[C@H](Cc2ccc3ccccc3c2)NC(=O)[C@H](CCCNC(=N)N)NC(=O)[C@@H](N)CCCNC(=N)N)C(=O)N[C@@H](Cc2ccc(O)cc2)C(=O)N[C@@H](CCCNC(=N)N)C(=O)N[C@@H](CCCCN)C(=O)N[C@H](CCCCN)C(=O)N2CCC[C@H]2C(=O)N[C@@H](Cc2ccc(O)cc2)C(=O)N[C@@H](CCCNC(=N)N)C(=O)N[C@@H](CCCNC(=N)N)C(=O)N1)C(=O)O
